Experimental data collected from several papers.
Compare with care: the assays were run in different laboratories.

test	test system	conditions	quantity	value	Structure (SMILES)
–	female Fischer 344 rat, plasma	intravenous, 12 mg/m², single dose	half-life	4.2 h	COc1cc2c3c(n(CCCN4CCOCC4)c(=O)c2cc1OC)-c1cc2c(cc1C3=O)OCO2
chemical stability	dog, plasma	–	half-life	0.252 h	COC(=O)[C@H](N)CSSC[C@@H](N)C(=O)OC
–	male Sprague-Dawley rat, brain	oral, 30 mg/kg, 2 h, single dose	concentration	20 ng/g	COc1ccc2c(=O)n(C)c(-c3ccccc3)nc2c1
–	male Sprague-Dawley rat, plasma	oral, 10 mg/kg, 30 min, single dose	concentration	21400 ng/mL	COc1cccc(-c2n[nH]c(SCc3ccccn3)n2)c1OC
–	Wistar rat, plasma	oral, 10 mg/kg, 24 h, single dose	concentration	350 ng/mL	CCc1cc(-c2noc(-c3cc(OC)nc(C4CCCC4)c3)n2)cc(C)c1OC[C@@H](O)CO
–	male Sprague-Dawley rat, plasma	intravenous, 3 mg/kg	C0	2600 ng/mL	CCc1cc(C(=O)NC)c2nccc(N3CCc4c(cc(Cn5ccnc5)cc4-c4cn(C)nc4C(F)(F)F)C3=O)c2c1
–	Sprague-Dawley rat, plasma	intravenous, 2 mg/kg	C0	2400 ng/mL	Oc1c(Br)cc(Cl)c2cccnc12
–	male Sprague-Dawley rat, plasma	oral, 100 mg/kg, 2 h, single dose	concentration	3.8 ng/mL	Cc1noc(C)c1Cn1cc(N2C(=O)N(Cc3cccc(O)c3)C(C)(C)C2=O)cn1
–	male Sprague-Dawley rat, blood	oral, 20 mg/kg, 8 h	concentration	11.1 µM	Cc1ccc(-c2cc(C(F)(F)F)nn2-c2ccc(S(N)(=O)=O)cc2)cc1
–	male Sprague-Dawley rat, plasma	oral, 10 mg/kg, 15 min	concentration	45.5 ng/mL	CCOC(=O)[C@@]12C[C@@H]1[C@@H](n1ccc3c(NC)nc(C#Cc4ccc(Cl)s4)nc31)[C@H](O)[C@@H]2O
–	male Sprague-Dawley rat, plasma	intravenous, 1 mg/kg, 30 min	concentration	12.1 ng/mL	Cc1noc(C)c1Cn1cc(N2C(=O)CN(Cc3cccc(O)c3)C2=O)cn1
